The source made the active and inactive calls.
Columns and labels:
[1] = molecular target: Sodium-dependent serotonin transporter (Homo sapiens) (UniProt P31645); experiment: Binding affinity to SERT at 10 uM by displacement assay
Mus musculus [2] = experiment: Anticonvulsant activity against maximal electroshock-induced seizures in CD1 mouse model at 20 mg/kg, po treated 30 mins before electroshock application; assay type: functional, organism-based; parameters: dose 20 mg/kg
In short: (§1)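 Male CD-1 mice dosed po (10 mL/kg in 5% DMSO/95% of 0.5% HPMC/1% Tween 80) 30 min before corneal electroshock at 50 mA for 0.2 s, with 1% proparacaine in each eye. Latency to hindlimb extension recorded to 0.1 s. No extension within 6 s scored as protected (latency 6 s). Reported as protected/tested (8 per group), or EC50 derived from latency scores.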

[3] = Binding affinity to central-type benzodiazepine receptor at 10 uM by displacement assay
Rattus norvegicus [4] = experiment: Antinociceptive activity in formalin-treated Sprague-Dawley rat model assessed as reduction in hind paw flinches at 34 mg/kg, po measured during 11 to 60 mins of phase 2 flinches; assay type: functional; parameters: scale not given: the % may be the effect or the level left
In short: (§2)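 A small metal band was glued to the right hind paw of male Sprague-Dawley rats 1 h before testing. Compound given po in 0.5% methylcellulose 1 h before the test, then 50 μL of 2.5% formalin injected sc into the dorsal paw. Flinches counted electromagnetically for 60 min; phase II covers 11-60 min post-injection.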

[5] = molecular target: T1, 5-hydroxytryptamine receptor 1A (Homo sapiens) (UniProt P08908); experiment: Displacement of radioligand from 5HT1A receptor at 10 uM by displacement assay
T1 sequence (whole entry): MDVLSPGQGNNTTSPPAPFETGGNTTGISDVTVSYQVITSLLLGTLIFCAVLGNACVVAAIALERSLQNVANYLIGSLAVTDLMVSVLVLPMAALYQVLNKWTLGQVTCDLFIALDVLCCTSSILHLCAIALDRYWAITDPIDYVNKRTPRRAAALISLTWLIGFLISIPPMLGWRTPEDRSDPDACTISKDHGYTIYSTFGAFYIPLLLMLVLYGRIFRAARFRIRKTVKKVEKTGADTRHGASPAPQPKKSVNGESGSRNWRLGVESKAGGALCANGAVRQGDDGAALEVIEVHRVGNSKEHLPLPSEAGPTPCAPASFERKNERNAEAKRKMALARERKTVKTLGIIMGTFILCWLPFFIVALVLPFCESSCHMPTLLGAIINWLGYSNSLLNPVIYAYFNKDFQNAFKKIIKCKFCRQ

Mus musculus [6] = experiment: Anticonvulsant activity against maximal electroshock-induced seizures in CD1 mouse model at 10 mg/kg, po treated 30 mins before electroshock application; assay type: functional, organism-based; parameters: dose 10 mg/kg; in short: as §1
Rattus norvegicus [7] = experiment: Antinociceptive activity in formalin-treated Sprague-Dawley rat model assessed as reduction in hind paw flinches at 17 mg/kg, po measured during 11 to 60 mins of phase 2 flinches; assay type: functional; parameters: scale not given: the % may be the effect or the level left
In short: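 Male Sprague-Dawley rats dosed po in 0.5% methylcellulose 1 h before assay. A 0.5 g metal band was glued to the right hind paw 1 h beforehand. 2.5% formalin (50 μL) was injected sc into the dorsal right hind paw. An electromagnetic detector counted flinches for 60 min; phase II is 11-60 min post-injection.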

Rattus norvegicus [8] = experiment: Analgesic activity in po dosed Sprague-Dawley rat assessed as reduction of spinal nerve ligation-induced allodynia score; assay type: functional
In short: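 L5 spinal nerve tightly ligated distal to the DRG under halothane in male Sprague-Dawley rats, followed by 2-3 weeks of recovery. Von Frey withdrawal thresholds taken on a wire-mesh floor (top threshold 15 g), with baseline measured before dosing. Compound given po in 0.5% methylcellulose; testing at 1 and 2 h post-dose.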

[9] = Binding affinity to sodium channel site 2 at 10 uM by displacement assay
[10] = Binding affinity to Calcium channel DHP site at 10 uM by displacement assay
[11] = molecular target: Kappa-type opioid receptor (Rattus norvegicus) (UniProt P34975); experiment: Displacement of [3H]U69593 from rat recombinant kappa opioid receptor expressed in CHO cells at 30 uM; assay type: cell-based
[12] = molecular target: Mu-type opioid receptor (Homo sapiens) (UniProt P35372); experiment: Displacement of [3H]diprenorphine from human recombinant mu opioid receptor expressed in HEK293 cells at 10 uM; assay type: cell-based
[13] = molecular target: Cannabinoid receptor 1 (Homo sapiens) (UniProt P21554); experiment: Displacement of [3H]CP-55940 from human recombinant CB1 receptor expressed in CHO cells at 10 uM; assay type: cell-based
Rattus norvegicus [14] = experiment: Analgesic activity in Sprague-Dawley rat assessed as reduction of spinal nerve ligation-induced allodynia score at 10 mg/kg, po; assay type: functional; parameters: scale not given: the % may be the effect or the level left
In short: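 Male Sprague-Dawley rats; L5 spinal nerve tightly ligated with 4.0 silk distal to the DRG under halothane, then 2-3 weeks recovery. Dosed po in 0.5% methylcellulose. Von Frey tactile withdrawal thresholds measured on a wire mesh floor, top threshold 15 g. Baseline taken just before dosing; testing at 1 and 2 h post-dose.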

[15] = Binding affinity to voltage-dependent N-type calcium channel at 10 uM by displacement assay
[16] = molecular target: Cannabinoid receptor 2 (Homo sapiens) (UniProt P34972); experiment: Displacement of [3H]WIN-55212-2 from human recombinant CB2 receptor expressed in CHO cells at 10 uM; assay type: cell-based
[17] = molecular target: Delta-type opioid receptor (Homo sapiens) (UniProt P41143); experiment: Displacement of [3H]DADLE from human recombinant delta opioid receptor expressed in CHO cells at 10 uM; assay type: cell-based
[18] = Binding affinity to Calcium channel diltiazem site at 10 uM by displacement assay
[19] = molecular target: Kappa-type opioid receptor (Rattus norvegicus) (UniProt P34975); experiment: Displacement of [3H]U69593 from rat recombinant kappa opioid receptor expressed in CHO cells at 10 uM; assay type: cell-based
Rattus norvegicus [20] = experiment: Antinociceptive activity in formalin-treated Sprague-Dawley rat model assessed as reduction in hind paw flinches at 10 mg/kg, po measured during 11 to 60 mins of phase 2 flinches; assay type: functional; parameters: scale not given: the % may be the effect or the level left; in short: as §2

Sequence of Sodium-dependent serotonin transporter (Homo sapiens) (P31645 whole entry, looked up): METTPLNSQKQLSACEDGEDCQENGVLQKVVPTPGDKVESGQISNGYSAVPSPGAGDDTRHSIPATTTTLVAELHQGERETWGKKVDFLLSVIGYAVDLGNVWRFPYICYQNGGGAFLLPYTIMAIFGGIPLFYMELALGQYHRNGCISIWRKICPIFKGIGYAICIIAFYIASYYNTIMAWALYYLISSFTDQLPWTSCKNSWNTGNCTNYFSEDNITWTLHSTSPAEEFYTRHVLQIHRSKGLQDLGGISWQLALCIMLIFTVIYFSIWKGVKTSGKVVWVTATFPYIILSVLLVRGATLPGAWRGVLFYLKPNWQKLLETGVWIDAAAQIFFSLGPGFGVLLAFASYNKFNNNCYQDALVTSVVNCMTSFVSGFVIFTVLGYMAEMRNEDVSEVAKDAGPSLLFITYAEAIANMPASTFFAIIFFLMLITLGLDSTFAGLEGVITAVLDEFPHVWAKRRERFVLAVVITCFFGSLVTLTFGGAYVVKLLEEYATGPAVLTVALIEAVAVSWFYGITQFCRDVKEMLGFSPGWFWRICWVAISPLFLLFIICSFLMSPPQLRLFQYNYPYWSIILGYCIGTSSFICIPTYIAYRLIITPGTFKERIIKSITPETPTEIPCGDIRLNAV
Sequence of Kappa-type opioid receptor (Rattus norvegicus) (P34975 whole entry): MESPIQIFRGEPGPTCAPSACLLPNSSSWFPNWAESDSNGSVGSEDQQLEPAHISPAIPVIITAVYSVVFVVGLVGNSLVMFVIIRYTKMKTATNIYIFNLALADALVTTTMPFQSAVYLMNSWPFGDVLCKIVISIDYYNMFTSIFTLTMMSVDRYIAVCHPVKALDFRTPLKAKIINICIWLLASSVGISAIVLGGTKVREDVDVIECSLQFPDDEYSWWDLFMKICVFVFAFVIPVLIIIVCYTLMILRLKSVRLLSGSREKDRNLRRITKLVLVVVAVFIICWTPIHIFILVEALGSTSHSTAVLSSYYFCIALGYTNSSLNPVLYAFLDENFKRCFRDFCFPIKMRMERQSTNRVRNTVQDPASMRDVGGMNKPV
Sequence of Cannabinoid receptor 1 (Homo sapiens) (P21554 whole entry): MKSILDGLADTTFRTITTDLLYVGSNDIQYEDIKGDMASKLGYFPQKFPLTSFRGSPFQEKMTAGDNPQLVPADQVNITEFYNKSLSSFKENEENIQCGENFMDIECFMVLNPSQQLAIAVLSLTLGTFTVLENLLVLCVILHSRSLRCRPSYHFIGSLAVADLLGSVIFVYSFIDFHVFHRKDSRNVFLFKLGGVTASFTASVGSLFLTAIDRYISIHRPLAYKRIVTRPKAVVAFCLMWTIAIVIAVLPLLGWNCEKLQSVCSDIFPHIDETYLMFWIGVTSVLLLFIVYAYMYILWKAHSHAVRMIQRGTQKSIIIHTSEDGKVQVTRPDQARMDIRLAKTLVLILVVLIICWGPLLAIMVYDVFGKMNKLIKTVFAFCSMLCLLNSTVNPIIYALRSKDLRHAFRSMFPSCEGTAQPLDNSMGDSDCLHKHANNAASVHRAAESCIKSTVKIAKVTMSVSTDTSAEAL
Sequence of Delta-type opioid receptor (Homo sapiens) (P41143 whole entry): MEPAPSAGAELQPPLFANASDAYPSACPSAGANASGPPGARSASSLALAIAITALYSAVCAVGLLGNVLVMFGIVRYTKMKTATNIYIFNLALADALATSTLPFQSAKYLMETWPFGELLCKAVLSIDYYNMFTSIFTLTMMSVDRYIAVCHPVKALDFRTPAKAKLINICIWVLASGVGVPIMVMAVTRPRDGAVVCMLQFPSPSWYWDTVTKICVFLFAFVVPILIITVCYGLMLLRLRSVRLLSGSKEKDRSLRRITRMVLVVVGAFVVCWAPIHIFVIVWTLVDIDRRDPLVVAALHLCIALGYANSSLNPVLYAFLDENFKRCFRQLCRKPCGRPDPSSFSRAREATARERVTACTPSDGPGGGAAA
Sequence of Mu-type opioid receptor (Homo sapiens) (P35372 whole entry): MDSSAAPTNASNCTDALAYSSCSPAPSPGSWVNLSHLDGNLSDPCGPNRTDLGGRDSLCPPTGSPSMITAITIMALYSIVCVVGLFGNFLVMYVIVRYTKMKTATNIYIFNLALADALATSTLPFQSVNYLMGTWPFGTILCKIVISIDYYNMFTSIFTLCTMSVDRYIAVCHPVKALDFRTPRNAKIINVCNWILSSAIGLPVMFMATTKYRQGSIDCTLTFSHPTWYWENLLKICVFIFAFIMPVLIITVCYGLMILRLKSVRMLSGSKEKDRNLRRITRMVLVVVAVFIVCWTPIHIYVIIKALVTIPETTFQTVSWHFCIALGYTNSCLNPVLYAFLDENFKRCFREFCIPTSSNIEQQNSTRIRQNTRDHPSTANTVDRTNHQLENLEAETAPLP
Sequence of Cannabinoid receptor 2 (Homo sapiens) (P34972 whole entry): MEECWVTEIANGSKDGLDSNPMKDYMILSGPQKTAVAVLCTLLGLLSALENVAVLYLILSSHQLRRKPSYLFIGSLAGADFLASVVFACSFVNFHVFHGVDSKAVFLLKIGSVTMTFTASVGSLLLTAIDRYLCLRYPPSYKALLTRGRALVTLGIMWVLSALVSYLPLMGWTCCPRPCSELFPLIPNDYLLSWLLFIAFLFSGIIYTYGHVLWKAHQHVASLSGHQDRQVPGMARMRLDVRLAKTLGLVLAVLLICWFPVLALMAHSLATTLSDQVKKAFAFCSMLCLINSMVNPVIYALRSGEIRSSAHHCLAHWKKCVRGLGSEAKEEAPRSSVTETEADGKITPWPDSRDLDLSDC

Activity [1] [%] | Activity [3] [%] | Activity [5] [%] | Activity [9] [%] | Activity [10] [%] | Activity [11] [%] | Activity [12] [%] | Activity [13] [%] | Activity [15] [%] | Activity [16] [%] | Activity [17] [%] | Activity [18] [%] | Activity [19] [%] | Structure (SMILES) | Activity (Mus musculus [2]) | Activity (Rattus norvegicus [4]) [%] | Activity (Mus musculus [6]) | Activity (Rattus norvegicus [7]) [%] | ED50 (Rattus norvegicus [8]) [mg/kg] | Activity (Rattus norvegicus [14]) [%] | Activity (Rattus norvegicus [20]) [%]
20 | 0 | 0 | – | – | – | – | – | – | – | – | – | – | Cn1/c(=N/NC(=O)CC2CCCC2)sc2cc(OC(F)(F)F)ccc21 | Active | 28 | – | – | – | – | –
0 | 0 | 0 | – | – | – | – | – | – | – | – | – | – | Cn1/c(=N/NC(=O)CC(C)(C)C)sc2cc(OC(F)(F)F)ccc21 | – | – | Active | 55 | 20 | – | –
14 | 22 | 18 | 35 | 0 | 0 | 0 | 19 | 0 | 0 | 10 | 0 | 15 | CC(C)OC(=O)N/N=c1\sc2cc(OC(F)(F)F)ccc2n1C | Active | – | – | – | 16.2 | 100 | 47

From ChEMBL document CHEMBL1157731, “Novel KCNQ2/Q3 agonists as potential therapeutics for epilepsy and neuropathic pain” (J Med Chem, 2010)
